MPTP block: mitochondrial permeability transition pore inhibitors, primary screen, biochemical, isolated mouse mitochondria, absorbance | Ca2+ swelling absorbance, 30 min | inhibition, % at 10 µM | hit rate 1.4% among 360,000;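 active means inhibition of 50% or more, scaled per plate between neutral and stimulator controls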;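 further: 0% = DMSO wells given calcium and 100% = 1 mM EGTA wells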
Exocytosis inh: LAMP-1 surface exposure blockers, TALL-104 cells – cell-based, flow cytometry, MLPCN library, primary screen. TALL-104 LAMP-1 surface exposure; cells stimulated with thapsigargin and PMA. inhibition, % at 10 µM. hit rate 0.66% among 360,000. AID 651702, 2012;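 active means inhibition above about 55%, limit read from the data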
V-ATPase pHluor: regulators of yeast V-ATPase proton pumping, primary screen, pHLuorin cytosolic pH fluorescence | S. cerevisiae | response, % at 10 µM | hit rate 0.37% among 350,000 | AID 504577, 2011; in the data active means response mostly above about 7.3%, no sharp cut-off; inactive means mostly below about 5.4%; further: actives read high
B2AR ag: beta2AR agonists driving receptor internalization, primary screen, cell-based, FAP fluorogen, flow cytometry | response, % (test concentration not listed) | Am2.2-beta2AR cells | hit rate 0.43% among 340,000 | Beta-2 adrenergic receptor (Homo sapiens), P07550;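 active means response above a set limit, near 3 SD of response in nonfluorescent compounds, cut at about 42% in these data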
Target sequence (P07550 whole entry, looked up): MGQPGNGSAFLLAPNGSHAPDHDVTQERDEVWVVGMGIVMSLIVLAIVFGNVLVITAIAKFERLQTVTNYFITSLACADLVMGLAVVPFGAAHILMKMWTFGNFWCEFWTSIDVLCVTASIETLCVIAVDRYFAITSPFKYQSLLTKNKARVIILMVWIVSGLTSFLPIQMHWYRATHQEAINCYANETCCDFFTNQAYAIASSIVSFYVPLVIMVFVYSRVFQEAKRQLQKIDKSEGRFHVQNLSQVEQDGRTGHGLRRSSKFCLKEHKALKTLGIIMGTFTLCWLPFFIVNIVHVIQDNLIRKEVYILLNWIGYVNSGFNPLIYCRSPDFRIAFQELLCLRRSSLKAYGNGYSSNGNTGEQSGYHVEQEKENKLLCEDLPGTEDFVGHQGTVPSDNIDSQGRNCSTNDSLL
rCAG RNA binder: binders of r(CAG) RNA repeats, primary screen, biochemical, fluorescence; r(CAG) RNA repeat, TO-PRO-1 dye displacement fluorescence; inhibition, % at 3 µM; hit rate 1.3% among 370,000; AID 651821, 2012;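 active means inhibition above the plate cutoff, the mean of all test compounds on that plate plus 3 SD, cut at about 35% in these data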;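 further: 0% = DMSO alone and 100% = 100 µM mitoxantrone as full dye displacement; higher means more dye released from RNA so lower well fluorescence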
T cell HTS: modulators of CD8 T cell-vesicle binding, primary screen, mouse 2C CD8+ T cells, flow cytometry; 2C CD8+ T cell-vesicle binding; stronger effect = lower value; response (vesicle binding), % at 7 µM; hit rate 0.068% among 330,000;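 active means response, share of CD8 T cells binding vesicles, and their 90th percentile fluorescence all below set limits, cut at about 80% in these data, passing the limit was not always enough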;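 further: values below 100% mean blocked vesicle binding to the CD8+ T cells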
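Read-out – percent CD8+ FL2 mean versus row control · System – murine 2C transgenic CD8+ T lymphocytes · Times – 1.5 h cell–vesicle binding at 37 °C, then 20 min icy labelling · Control set – naked vesicles low, QL9 vesicles with vehicle high · Detection – cytometric PE anti-B7-1 and Alexa647 anti-CD8 signals after 1% paraformaldehyde fixation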
B2AR ag CP1: beta2AR agonists via receptor internalization, confirmation, cell-based, FAP fluorogen, flow cytometry, single point, cherry pick 1; shares compounds with B2AR ag; Am2.2-beta2AR cells, FAP surface receptor; stronger effect = lower value; percent response (surface receptor), % at 10 µM; hit rate 25% among 1,100;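 active means surface receptor percent response at or below 58%, roughly 3 SD from nonfluorescent compounds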
FAP fluor counter: counter-screen for beta-2AR agonists: fluorescence in Am2.2 cells. shares compounds with B2AR ag. 1,100 tested, under 10 active. calls only at 10 µM. FAP fluorogen flow cytometry, fluorescence counterscreen; stronger effect = lower value. AID 588765;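 active means percent response below a set limit in fluorescence channel 1 and below 50% in channel 8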
Active calls of the source: *; i = inactive; . = no result shown; + = active, no number. An excerpt weighted towards active compounds, which were near 3.8% of everything screened.

SMILES	MPTP block	Exocytosis inh	V-ATPase pHluor	B2AR ag	rCAG RNA binder	T cell HTS	B2AR ag CP1	FAP fluor counter
O=S1(=O)CC2c3ccccc3CN2CN1Cc1ccc(F)cc1 (stereo not drawn)	.	.	.	.	3.6	.	.	.
COC(=O)[C@]12C[C@H](CC(=O)NCc3ccc(OC)c(OC)c3)C(=O)N(Cc3ccccc3)C1=C[C@H](C(C)(C)C)O[C@@H]2C	.	.	.	.	1.4	.	.	.
CC(C)C[C@H](NC(=O)C1CC1)C(=O)N1CCC[C@H]1C(=O)NCc1ccccc1	.	.	.	.	-0.3	.	.	.
O=C(OCCCN1CCC2(CCCCC2)C1=O)c1ccccc1	.	.	.	.	-0.5	.	.	.
CC1CCCCC1N(C(=O)c1cc(C2CC2)on1)C1CCCCC1 (stereo not drawn)	.	.	.	.	-0.6	.	.	.
CC1=C(C(=O)Nc2ccccc2)C(c2ccc(C)o2)n2c(s/c(=C/c3ccccc3)c2=O)=N1 (stereo not drawn)	-1.8	5.2	-2.1	4.0	5.6	259.5	.	.
O=C(CSc1nc(-c2ccccc2)nc2c1Cc1ccccc1O2)Nc1ccccc1	.	.	.	.	.	125.5	.	.
CN(C)c1nc(=NCc2ccco2)ss1	-0.6	76.2*	6.3	11.7	.	56.6	110.9	i
COc1ccc(CNC(=O)CN(C(=O)c2snc(C(N)=O)c2N)c2ccc(F)cc2)cc1	-1.0	10.3	-1.0	47.3*	1.9	289.8	86.6	i
COc1ccc(C(CCNCc2ccc(N(C)C)cc2)c2ccccc2)cc1 (stereo not drawn)	6.9	31.8	-0.4	11.8	11.6	293.9	103.9	i
CC(C)=CC(=O)NCC1CCN(C(=O)C(=O)c2cc3ccccc3o2)CC1	.	.	.	.	2.9	.	.	.
CCOC(=O)Cn1nnnc1CN(Cc1ccccc1)Cc1cc2cc(CC)ccc2[nH]c1=O	2.1	-1.9	3.4	100.2*	-0.8	802.0	62.5	i
Cn1c(O)c(N=NC(=O)c2ccccc2O)c2ccccc21	-1.1	-0.6	1.0	-16.4	6.8	305.3	.	.
O=C(CCCCCNc1nc(=S)[nH]c2ccccc12)NCCc1ccc(Cl)cc1	-0.9	-1.6	2.1	54.6*	-2.0	i	109.5	i
O=C(CCS(=O)(=O)c1ccccc1)Nc1nc2c(s1)COc1ccccc1-2	0.5	-3.9	0.3	59.2*	8.8	0.0	101.1	i
CN(C)C=Nc1nc2c(Br)ccc(Br)c2cc1C(=O)NCC(C)(C)C	.	.	.	.	2.0	.	.	.
CCOC(=O)C1CCN(S(=O)(=O)c2ccc3c(c2)N(C(C)=O)CC(C)S3)CC1 (stereo not drawn)	3.6	-10.7	2.8	49.7*	-5.4	285.5	78.1	i
Cc1ccccc1-c1nc2c3ccccc3nc(=S)n2[nH]1	0.7	2.4	1.8	7.4	1.0	316.3	118.8	i
CC(C)N1Cc2nnn(Cc3ccccc3)c2-c2ccccc2S1(=O)=O	.	.	.	.	-1.1	.	.	.
CCOC(=O)C1=C(C(=O)OCC)C2N(Cc3ccc(C(F)(F)F)cc3)c3ccccc3[C@@]23C[C@@H](C(=O)OC)N(S(=O)(=O)c2ccc(OC)cc2)C3=N1 (stereo partly drawn)	.	.	.	.	8.8	.	.	.
CCn1cc(C(=O)O)c(=O)c2cc(F)c(N/N=C/c3ccccc3[N+](=O)[O-])cc21	12.7	72.0*	3.1	5.9	0.8	289.1	.	.
O=S1(=O)c2c(cccc2N2CC[C@H](O)C2)O[C@H]2CCN1C2	.	.	.	.	2.1	.	.	.
O=C(NCc1ccccc1)[C@@H]1CCCN1C(=O)[C@H]1CCCN1C(=O)c1ccc(F)cc1F	.	.	.	.	1.7	.	.	.
N=c1n(CC(=O)c2ccc([N+](=O)[O-])cc2)c2ccccc2n1Cc1ccccc1Cl	4.5	-9.8	-2.2	93.5*	0.6	280.7	24.4*	+
O=C1CC(N2CCCC2)=NC(=O)N1c1ccc(Br)cc1	.	.	.	.	7.3	.	.	.
SMILES	MPTP block	Exocytosis inh	V-ATPase pHluor	B2AR ag	rCAG RNA binder	T cell HTS	B2AR ag CP1	FAP fluor counter
CCCCCCCCN1C(=O)[C@@H](CC(=O)N2CCOCC2)C[C@@]2(C(=O)OC)C1=C[C@H](C(C)C)O[C@@H]2C1CC1	.	.	.	.	1.1	.	.	.
Cc1cc(C)cc(Oc2nc3ccccn3c(=O)c2/C=C(\C#N)C(=O)NC2CCS(=O)(=O)C2)c1 (stereo not drawn)	1.1	10.0	2.8	2.1	6.3	347.8	.	.
O=C(c1ccc([N+](=O)[O-])s1)N1CCN(c2ccc(C(F)(F)F)cn2)CC1	-0.9	17.8	-3.6	83.8*	5.7	392.3	108.9	i
Cc1ccc(O)c(CNCCNCc2cc(C)ccc2O)c1	4.3	-15.6	1.8	21.7	2.9	403.8	.	.
O=C(CC1CCCC1)N1CC[C@H]2[C@H](CCCN2Cc2ccc(F)cc2)C1	.	.	.	.	-3.1	.	.	.
N#Cc1cc([N+](=O)[O-])c(-n2nnc3ccccc32)c([N+](=O)[O-])c1	-1.7	0.3	0.4	55.4*	.	331.9	103.5	i
COc1cccc(/C=C2\CC3(OC(=O)c4cccc(F)c4)CCCN2C3)c1 (stereo not drawn)	.	.	.	.	3.0	.	.	.
O=C(Nc1ccc(Cl)cc1)C1CCCN1S(=O)(=O)c1cccc2cccnc12 (stereo not drawn)	.	.	.	.	3.1	.	.	.
Nc1cc(N)nc(SCc2cc([N+](=O)[O-])cc3c2OCOC3)n1	1.5	-2.0	-1.5	54.6*	10.7	203.3	10.0*	i
O=C(CCNC(=O)C1CCN(S(=O)(=O)c2ccccc2)CC1)Nc1ccccc1	-0.5	-5.4	5.7	47.9*	-0.7	544.3	106.7	i
COc1ccc(NC(=O)Nc2nnc(Cc3ccccc3)s2)cc1	2.0	1.8	0.1	-3.2	30.2	180.1	.	.
COc1ccc(C(C)NCCC(c2ccc(OC(C)C)cc2)c2ccccc2OC)cc1 (stereo not drawn)	7.1	-5.4	-3.4	22.9	7.7	119.4	95.6	i
COc1cc(NC(=O)c2ccco2)c(OC)cc1NC(=O)c1cc(OC)c(OC)c(OC)c1	0.9	1.3	-0.8	-0.4	-0.8	336.5	125.8	i
COc1ccc([C@H](C)NC[C@H](O)c2ccc(O)c(NC=O)c2)cc1	-0.4	-2.1	-1.2	26.1	.	572.9	11.9*	i
C#CCNC(=O)C[C@H]1C(=O)N(CCc2ccc(Cl)cc2)C2=CCCC[C@@]21C(=O)OCC	.	.	.	.	7.3	.	.	.
O=C(Nc1ccc(NC(=O)c2ccccc2F)cc1)c1cccs1	-1.4	-1.4	2.9	-0.4	5.1	336.6	113.1	i
O=C(Nc1ccc(F)cc1)OCc1cn(Cc2ccccc2Cl)nn1	.	.	.	.	0.1	.	.	.
CCC(=O)N1CCc2cc(Br)c(S(=O)(=O)N3CCC(C(=O)NCCCOC(C)C)CC3)cc21	.	.	.	.	2.3	.	.	.

Screening data deposited in PubChem by several laboratories.
